A selection: hits, their analogues and other compounds. The true share with any hit is near 2.2%.
Ecoli rRNA inh – reduced GFP signal of wild-type E. coli, primary screen, bacterial rRNA inhibitor project, GFP/RFP fluorescence, OD600, single point; AID 720706, 2013; E. coli WT GFP vs humanized-ribosome RFP mutants, 24 h; hits give low values; DMSO median 0, no signal -100; 350,000 compounds, 1.6% hits; GFP signal change (wild-type ribosome), % (no concentration beside the values);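 active = significant combined selectivity score with lowered wild-type GFP, culture density cut under 30%, mutant RFP and density less affected; inactive = any of these conditions unmet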
Env fusion inh – inhibitors of HIV-1 Env-driven cell-cell fusion, primary screen, HeLa-JRFL effector, CEM21 target cells, luciferase. inhibition, % at 12.3 µM. 360,000 compounds, 1.1% hits. AID 651610, 2012;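 active = mean replicate inhibition score of at least 50 and every replicate individually at or above 50; inconclusive = only one of the two criteria met; inactive = mean below 50 and not all replicates reaching 50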
FN deposit inh – inhibitors of fibronectin matrix deposition, primary screen, AH1F cells, Alexa488-fibronectin fluorescence, plate reader | AH1F fibroblasts, overnight | inhibition, % at 12.6 µM | 350,000 compounds, 0.086% hits;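 active = mean inhibition across replicates of 30% or more, regardless of how many single replicates reach that level; inconclusive = mean under 30% yet at least half of replicates reach 30%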
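Assay system: AH1F fibroblasts assembling fluorescent fibronectin matrix; Amount: 10000 AH1F cells per well; Buffer or medium: DMEM, 2% serum; Probe or stimulus: Alexa488-fibronectin, 24 nM final in well; Doses: single compound dose, delivered by pin transfer; Incubation: 1 h adhesion, overnight exposure; Measured by: fluorescence 485/525 nm; Read-out: fibronectin deposition inhibition.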
ERp5 inh – inhibitors of ERp5-driven insulin aggregation, primary screen, biochemical, turbidity, absorbance 650 nm, single point. 90 min. inhibition, % at 9.99 µM. 350,000 compounds, 0.05% hits;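 active = mean replicate inhibition above about 25%, with every replicate also reaching it, limit read from the data, passing the limit was not always enough; inconclusive = only one of those two criteria met; inactive = neither criterion met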
PDI inh – inhibitors of human PDI, primary screen, biochemical, turbidity, single point, plate reader | Protein disulfide-isomerase (Homo sapiens), P07237 | PDI insulin aggregation turbidity, A650, 90 min | inhibition, % at 10 µM | 350,000 compounds, 0.052% hits;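 active = mean inhibition across replicates of 30% or more, whatever share of single replicates reach that level; inconclusive = mean inhibition below 30% while every single replicate reaches 30%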
Target sequence (P07237 whole entry, looked up): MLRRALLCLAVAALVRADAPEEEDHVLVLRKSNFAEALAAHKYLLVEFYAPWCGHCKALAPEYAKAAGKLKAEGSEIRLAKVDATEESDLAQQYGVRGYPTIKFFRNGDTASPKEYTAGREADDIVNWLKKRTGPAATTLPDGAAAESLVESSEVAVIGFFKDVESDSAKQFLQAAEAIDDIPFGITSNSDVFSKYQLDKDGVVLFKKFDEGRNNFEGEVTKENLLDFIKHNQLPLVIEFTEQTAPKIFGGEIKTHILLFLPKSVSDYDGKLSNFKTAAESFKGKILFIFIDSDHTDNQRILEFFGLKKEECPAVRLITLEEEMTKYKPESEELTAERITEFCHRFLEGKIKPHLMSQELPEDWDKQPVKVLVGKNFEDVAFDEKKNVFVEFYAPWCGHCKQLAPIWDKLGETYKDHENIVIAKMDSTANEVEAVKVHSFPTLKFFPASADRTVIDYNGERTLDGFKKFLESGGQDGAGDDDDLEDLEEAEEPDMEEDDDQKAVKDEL
PvdQ inh – P. aeruginosa PvdQ acylase inhibitors, primary screen, biochemical, fluorescence, plate reader and imaging, single point; purified PvdQ acylase; inhibition, % at 10 µM; 340,000 compounds, 0.063% hits; in the data active = inhibition above about 30%, passing the limit was not always enough; inconclusive = no clear call, values can overlap the other calls
A number is an active result; - = inactive; ? = inconclusive; . = no result given; [ ] = remark or other dose.

SMILES	Ecoli rRNA inh	Env fusion inh	FN deposit inh	ERp5 inh	PDI inh	PvdQ inh
CCOc1ccc2nc(N3CCCCCC3)sc2c1	-32	.	.	-	-	-
COc1ccc(S(=O)(=O)NCCN2CCOCC2)cc1Br	-	-	-	-	-	-
COC(=O)[C@@]1(Cc2ccccc2)[C@H]2C(=O)N(Cc3ccccc3)C(=O)[C@H]2[C@H]2CN=C(SCc3ccc(C#N)cc3)N21	-	69	-	-	-	-
CNc1nc(N/N=C/c2ccc([N+](=O)[O-])cc2)nc(Nc2ccccc2)n1	-39.8	-	-	-	-	-
O=C(NNC(=O)c1ccccc1O)c1cc2ccccc2o1	-30.7	-	-	-	-	-
CCn1c(O)c(/C=C2\C=Nc3ccccc32)sc1=Nc1ccccc1	-	.	.	-	-	-
Fc1ccc(C(c2nnnn2CCc2ccccc2)N2CCCc3ccccc32)cc1 (configuration not stated)	.	90	-	.	-	-
Oc1ccc(C[C@H]2CNC(=S)N2CC2CCCN2C[C@H](Cc2ccc(O)cc2)N2C[C@H](Cc3ccc(O)cc3)N(CC3CCCCC3)C2=S)cc1 (some centres not stated)	-	91	.	-	-	-
CO[C@@H]1CN(C)C(=O)c2ccc(NC(C)=O)cc2OC[C@H](C)N(C(=O)c2ccccc2)C[C@@H]1C	-	.	-	.	.	.
Cc1cccc(N2CCN(Cc3ccc(Br)o3)CC2)c1C	-	-	-	-	-	-
Cc1ccc(C23CC4CC(CC(C(N)=O)(C4)C2)C3)cc1	-23.4	-	-	-	-	-
O=C(c1cc([N+](=O)[O-])ccc1N1CCOCC1)N1CCCCC1	-	-	-	-	-	-
CCC(C)(C)n1nnnc1C(c1cccnc1)N1CCC(Cc2ccccc2)CC1 (configuration not stated)	-33	-	-	-	-	-
O=[N+]([O-])c1ccc(N2CCCCCC2)c([N+](=O)[O-])c1	.	-	-	.	-	-
CC(C)c1ccc(/C=N/Nc2cc(N3CCOCC3)nc(N3CCOCC3)n2)cc1	.	-	-	.	-	-
CC1=C(C(=O)OCc2ccccc2)C(c2ccccc2Br)NC(=O)N1 (configuration not stated)	-34	-	-	-	-	-
O=C1CC(Sc2ncccn2)C(=O)N1c1ccccc1 (configuration not stated)	.	-	-	-	-	-
CCN1CCN(C(=O)c2c(-c3c(F)cccc3Cl)noc2C)CC1	.	-	-	.	-	-
C[C@H](CO)N1C[C@H](C)[C@@H](CN(C)Cc2ccc(Cl)c(Cl)c2)OCc2ccccc2-c2c(n(C)c3ccccc23)C1=O	-	.	-	.	.	.
Brc1ccc(CN2CCN(c3ccccc3)CC2)o1	-	-	-	-	-	-
O=C(CC1CC1)N1[C@@H]2CN(S(=O)(=O)c3ccccc3)c3ccccc3[C@@H]2[C@@H]1CO	-	.	.	-	.	.
NC(Cc1cnc[nH]1)c1csc(Nc2ccc(C(F)(F)F)cn2)n1 (configuration not stated)	-	-	-	-	-	.
C[C@@H]1CN([C@H](C)CO)C(=O)c2cc(NS(=O)(=O)c3ccc(Cl)cc3)ccc2O[C@@H](C)CCCCO[C@@H]1CN(C)CC1CCCCC1	-	-	.	.	.	.
CS(=O)(=O)Nc1ccc2c(c1)[C@@H]1C[C@@H](CC(=O)N3CCCCC3)O[C@@H](CO)[C@@H]1O2	-	.	-	.	.	.
CC(C)C[C@H]1CNC(=S)N1C[C@H]1CCCN1C[C@H](Cc1ccc(O)cc1)N1C[C@H](Cc2ccccc2)N(CC2CCCCC2)C1=S	-	112	-	-	.	.
SMILES	Ecoli rRNA inh	Env fusion inh	FN deposit inh	ERp5 inh	PDI inh	PvdQ inh
CCOc1ccc2nc(N3CCC(C(=O)N4CCN(C5CCCCC5)CC4)CC3)sc2c1	-	-	-	-	.	-
CO[C@H]1CN(C)C(=O)c2cc(NC(=O)C3CCOCC3)ccc2OC[C@H](C)N(Cc2nccs2)C[C@H]1C	-	74.3	-	-	.	.
O=C(COc1ccccc1)N1CCN(c2ncccn2)CC1	-	-	-	-	-	-
COc1ccc(NC(=O)COC(=O)CCCOc2ccc(Cl)cc2Cl)cc1Cl	-21.7	-	.	-	-	-
O=C(COC(=O)c1cc(=O)[nH]c2ccccc12)Nc1cccc(S(=O)(=O)N2CCOCC2)c1	-17	-	-	-	-	-
Cc1nn(C)c(C(=O)Nc2ccn(Cc3c(F)c(F)cc(F)c3F)n2)c1[N+](=O)[O-]	.	-	-	.	-	-
N#Cc1ccsc1NC(=O)CSc1nnnn1-c1ccc(O)cc1	-25.5	-	-	-	-	-
CC=Cc1ccc2n(c1=O)C[C@H]1[C@H](CO)[C@@H](C(=O)NCCC)[C@@H]2N1Cc1ccccc1 (mixture of isomers)	-	.	.	-	.	.
COc1ccc(-c2ccc([C@H]3[C@H](CO)N4C(=O)CN(C(=O)NC(C)C)C[C@@H]34)cc2)cc1	-	.	.	-	.	.
CCS(=O)(=O)c1ncc(Cl)c(C(=O)Nc2ccc(S(=O)(=O)N3CCCC(C)C3)cc2)n1 (configuration not stated)	-	56.9	-	.	-	-
COCC(=O)N1[C@@H]2Cn3c(ccc(-c4ccccc4)c3=O)[C@H]1[C@@H](C(=O)NCc1ccccn1)[C@@H]2CO	-	-	.	-	.	.
O=C(COc1ccc(Cl)cc1Cl)N1CCCN(C(=O)COc2ccc(Cl)cc2Cl)CC1	.	83.5	-	.	-	-
O=C(CN(C(=O)c1ccc(Cl)cc1Cl)N1C(=O)C2C3C=CC(C3)C2C1=O)c1ccc(F)cc1 (configuration not stated)	.	-	.	.	-	-
COc1ccc(-c2csc(C3=C(O)CN(C(C)C)C3=N)n2)cc1OC	-34.9	-	-	-	-	-
Cc1ccc(C)c(-n2cc(CNCCCn3cccn3)c(-c3ccccc3)n2)c1	-	69.4	-	-	-	-
C[C@@H]1CN([C@@H](C)CO)C(=O)c2cc(NS(=O)(=O)c3ccc(F)cc3)ccc2O[C@H]1CN(C)S(C)(=O)=O	-	-	.	.	.	.
Cc1onc(-c2ccccc2)c1C(=O)NC(=S)NNC(=O)c1ccc(O)cc1	.	68.8	.	.	-	-
Cc1ccc(/C=C/C(=O)N(Cc2cccs2)C2CCS(=O)(=O)C2)cc1 (configuration not stated)	-29.0	-	-	-	-	.
O=C(NNS(=O)(=O)c1ccc(F)cc1F)C1Cc2c(ccc3ccccc23)O1 (configuration not stated)	.	97	-	.	-	-

Bioassay records from PubChem BioAssay.
